“Also recorded” adds a separate entry of the source.
Legend:
[1] = molecular target: CYP3A4 (Homo sapiens, UniProt P08684); experiment: Metabolic stability phenotyping with recombinantly expressed CYPs; assay type: in vitro ADME; settings: recombinant CYP3A4, pH 7.4
Method in brief: (§1)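 Each recombinant human CYP at 100 pmol/ml with 1 μM test compound in potassium phosphate pH 7.4, 3.33 mM MgCl2. Prewarmed 10 min at 37 °C, then started with NADPH regenerating system; no-NADPH buffer controls. Aliquots at 0–45 min quenched in methanol with buspirone internal standard. MS peak-area ratios gave ln(ratio)-vs-time slope, converted to T1/2. Duplicates.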

[2] = molecular target: T1, human CYP2A6 (Homo sapiens, UniProt P11509); experiment: Coumarin metabolism assay
T1 sequence (P11509 with tags, fused parts or gaps limits assumed): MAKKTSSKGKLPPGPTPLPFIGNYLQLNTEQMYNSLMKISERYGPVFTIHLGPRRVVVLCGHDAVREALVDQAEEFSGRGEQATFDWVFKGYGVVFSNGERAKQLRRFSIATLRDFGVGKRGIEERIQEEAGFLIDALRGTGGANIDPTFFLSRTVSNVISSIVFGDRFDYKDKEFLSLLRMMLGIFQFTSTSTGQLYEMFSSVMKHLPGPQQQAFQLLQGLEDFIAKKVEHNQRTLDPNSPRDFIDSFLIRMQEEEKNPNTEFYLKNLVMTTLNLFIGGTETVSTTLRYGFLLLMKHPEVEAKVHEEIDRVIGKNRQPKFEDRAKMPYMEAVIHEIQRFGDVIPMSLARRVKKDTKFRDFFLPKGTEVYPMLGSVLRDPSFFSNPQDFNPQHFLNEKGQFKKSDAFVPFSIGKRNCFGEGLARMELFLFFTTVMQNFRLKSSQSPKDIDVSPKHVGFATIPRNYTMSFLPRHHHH

[3] = Metabolic stability in lung microsomes; assay type: in vitro ADME, male B6C2F1 mouse; settings: for half-life at 1 μM / microsomal CLint at 1 μM: male, B6C2F1, mouse, lung microsomes, pH 7.4; for Percent Loss of Substrate: mouse lung microsomes, 1 μM, 20-minute incubation
Method in brief: (§2)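 Pooled liver or lung microsomes (male B6C2F1 mouse, male Sprague-Dawley rat, human) at 1.0 mg protein/ml in 50 mM potassium phosphate pH 7.4, 3 mM MgCl2, 1 mM EDTA. […] Stopped at 0, 5, 10, 20 min with acetonitrile containing antipyrene, then LC/MS/MS. Single-exponential kel gave T1/2. CLint = kel × incubation volume/mg protein.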

[4] = molecular target: T2, CYP2B6 (Homo sapiens, UniProt P20813); experiment: Metabolic stability phenotyping with recombinantly expressed CYPs; assay type: in vitro ADME; settings: recombinant CYP2B6, pH 7.4
T2 sequence (P20813 1-491): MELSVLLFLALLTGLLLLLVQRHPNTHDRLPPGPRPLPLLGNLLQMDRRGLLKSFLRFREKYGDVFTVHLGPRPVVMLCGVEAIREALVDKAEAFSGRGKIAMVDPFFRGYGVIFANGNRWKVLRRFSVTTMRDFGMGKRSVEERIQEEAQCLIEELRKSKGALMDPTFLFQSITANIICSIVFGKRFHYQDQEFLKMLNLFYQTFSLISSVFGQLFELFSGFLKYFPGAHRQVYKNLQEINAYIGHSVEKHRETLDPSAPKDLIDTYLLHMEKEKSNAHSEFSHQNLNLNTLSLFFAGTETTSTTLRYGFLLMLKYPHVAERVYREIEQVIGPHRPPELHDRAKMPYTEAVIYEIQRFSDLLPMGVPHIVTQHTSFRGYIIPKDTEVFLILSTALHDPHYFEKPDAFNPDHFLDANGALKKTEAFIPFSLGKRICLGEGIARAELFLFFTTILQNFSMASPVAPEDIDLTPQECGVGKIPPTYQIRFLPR
Method in brief: as §1

[5] = molecular target: hERG (Homo sapiens, UniProt Q12809); experiment: hERG patch clamp assay; assay type: cell-based; settings: for inhibition at 10 µM: human
Chain of hERG (Q12809 whole entry): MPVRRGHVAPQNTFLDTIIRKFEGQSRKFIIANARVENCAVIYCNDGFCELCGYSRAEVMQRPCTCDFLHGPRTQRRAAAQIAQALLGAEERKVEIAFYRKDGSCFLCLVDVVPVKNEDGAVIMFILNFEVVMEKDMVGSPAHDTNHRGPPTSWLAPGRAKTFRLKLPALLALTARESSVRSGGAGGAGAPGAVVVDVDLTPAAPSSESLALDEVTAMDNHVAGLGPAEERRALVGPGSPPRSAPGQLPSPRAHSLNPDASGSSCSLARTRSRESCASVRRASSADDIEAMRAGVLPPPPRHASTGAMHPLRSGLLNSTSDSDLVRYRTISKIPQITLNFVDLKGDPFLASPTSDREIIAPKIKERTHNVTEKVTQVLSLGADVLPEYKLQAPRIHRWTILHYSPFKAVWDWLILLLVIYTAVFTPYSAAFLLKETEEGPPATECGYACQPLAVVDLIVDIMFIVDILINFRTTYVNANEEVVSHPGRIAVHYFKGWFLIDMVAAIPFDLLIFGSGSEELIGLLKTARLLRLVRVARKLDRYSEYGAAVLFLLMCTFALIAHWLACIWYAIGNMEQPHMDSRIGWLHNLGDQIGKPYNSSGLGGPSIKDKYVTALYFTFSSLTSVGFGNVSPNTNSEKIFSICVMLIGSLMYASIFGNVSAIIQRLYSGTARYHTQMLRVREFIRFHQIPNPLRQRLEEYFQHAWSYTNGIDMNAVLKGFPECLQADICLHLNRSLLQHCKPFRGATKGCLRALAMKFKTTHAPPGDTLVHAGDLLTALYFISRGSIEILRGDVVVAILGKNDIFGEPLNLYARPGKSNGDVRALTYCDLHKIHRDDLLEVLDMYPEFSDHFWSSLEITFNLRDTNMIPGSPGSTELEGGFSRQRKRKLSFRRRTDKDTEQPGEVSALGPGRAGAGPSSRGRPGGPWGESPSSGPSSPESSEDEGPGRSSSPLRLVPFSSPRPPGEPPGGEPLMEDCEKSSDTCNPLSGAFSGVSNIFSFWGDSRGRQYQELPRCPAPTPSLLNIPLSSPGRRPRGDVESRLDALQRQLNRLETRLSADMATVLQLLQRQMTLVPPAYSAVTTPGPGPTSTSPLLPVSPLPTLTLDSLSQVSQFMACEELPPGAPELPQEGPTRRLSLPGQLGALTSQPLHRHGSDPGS
Method in brief: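 hERG inhibition by patch clamp, measured as block of the tail current. Highest test concentration was 10 μM.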

[6] = Metabolic stability in lung microsomes; assay type: in vitro ADME; settings: human lung microsomes, 1 μM, 20-minute incubation
Method in brief: as §2

[7] = Metabolic stability in liver microsomes; assay type: in vitro ADME, human; settings: for Percent Loss of Substrate / substrate remaining: human liver microsomes; for Percent Loss of Substrate: 1 μM, 20-minute incubation; for substrate remaining: at the end of 20 min; for half-life at 1 μM / microsomal CLint at 1 μM: human, liver microsomes, pH 7.4
Method in brief: as §2

[8] = molecular target: T3, human CYP2A13 (Homo sapiens, UniProt Q16696); experiment: Spectral ligand binding assay; settings: for Spectral shift type 2A13: UV/Vis difference spectra
T3 sequence (Q16696 25-494): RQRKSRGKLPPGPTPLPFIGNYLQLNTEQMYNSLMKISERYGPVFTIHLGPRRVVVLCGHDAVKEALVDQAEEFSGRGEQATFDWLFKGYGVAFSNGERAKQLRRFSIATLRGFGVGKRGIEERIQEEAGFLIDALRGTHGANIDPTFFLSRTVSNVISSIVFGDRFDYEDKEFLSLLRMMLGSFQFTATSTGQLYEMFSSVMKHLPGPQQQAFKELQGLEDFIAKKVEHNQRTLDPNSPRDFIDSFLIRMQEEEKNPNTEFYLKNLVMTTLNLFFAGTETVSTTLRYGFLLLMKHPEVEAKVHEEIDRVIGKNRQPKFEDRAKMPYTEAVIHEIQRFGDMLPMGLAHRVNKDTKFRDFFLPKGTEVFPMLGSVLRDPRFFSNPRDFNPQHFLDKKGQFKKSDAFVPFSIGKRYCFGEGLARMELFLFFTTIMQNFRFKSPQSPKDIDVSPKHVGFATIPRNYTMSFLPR

[9] = Metabolic stability in lung microsomes; assay type: in vitro ADME, male Sprague-Dawley rat; settings: for half-life at 1 μM / microsomal CLint at 1 μM: male, Sprague-Dawley, rat, lung microsomes, pH 7.4; for Percent Loss of Substrate: rat lung microsomes, 1 μM, 20-minute incubation
Method in brief: as §2

[10] = Metabolic stability in liver microsomes; assay type: in vitro ADME, male Sprague-Dawley rat; settings: for half-life at 1 μM / microsomal CLint at 1 μM: male, Sprague-Dawley, rat, liver microsomes, pH 7.4; for Percent Loss of Substrate: rat liver microsomes, 1 μM, 20-minute incubation
Method in brief: as §2

[11] = molecular target: T1, human CYP2A6; experiment: Spectral ligand binding assay; settings: for Kd 2A6: spectral titration, ≥ = minimal Kd value
[12] = Metabolic stability in wild type mouse lung microsomes; assay type: in vitro ADME; settings: pH 7.4
Method in brief: (§3)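 Microsomes from B6 Cyp2a(4/5)bgs-null (CYP2A/CYP2B knockout) or side-by-side wild-type mouse lung and liver, at 0.1 mg protein/ml. Buffer was 50 mM potassium phosphate pH 7.4, 3 mM MgCl2, 1 mM EDTA. […] Parent loss by LC/MS/MS. Single-exponential kel converted to T1/2; CLint = kel × volume/mg protein.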

[13] = Metabolic stability in knockout mouse lung microsomes; assay type: in vitro ADME
Method in brief: as §3

[14] = Kd 2A13, spectral titration, ≥ = minimal Kd value
[15] = B6 Cyp2a(4/5)bgs-Null, mouse, lung microsomes from knockout mice, pH 7.4

Chain of CYP3A4 (P08684 2-503 limits assumed): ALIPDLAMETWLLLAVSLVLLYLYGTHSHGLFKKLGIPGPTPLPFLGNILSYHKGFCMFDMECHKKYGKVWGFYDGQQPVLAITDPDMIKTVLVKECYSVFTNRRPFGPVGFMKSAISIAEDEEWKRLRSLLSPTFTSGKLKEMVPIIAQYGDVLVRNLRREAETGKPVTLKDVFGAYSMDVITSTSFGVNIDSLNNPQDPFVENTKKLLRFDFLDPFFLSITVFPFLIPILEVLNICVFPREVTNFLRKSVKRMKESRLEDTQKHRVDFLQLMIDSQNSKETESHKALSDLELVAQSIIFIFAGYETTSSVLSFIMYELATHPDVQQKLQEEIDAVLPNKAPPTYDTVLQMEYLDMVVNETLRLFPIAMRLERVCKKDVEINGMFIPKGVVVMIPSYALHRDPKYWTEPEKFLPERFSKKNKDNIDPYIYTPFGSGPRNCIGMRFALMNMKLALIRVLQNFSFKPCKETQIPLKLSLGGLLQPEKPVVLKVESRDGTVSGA

half-life at 1 μM [1] | Ki [2] | half-life at 1 μM [3] | microsomal CLint at 1 μM [3] | Percent Loss of Substrate [3] | half-life at 1 μM [4] | Percent Loss of Substrate [6] | Percent Loss of Substrate [7] | substrate remaining [7] | half-life at 1 μM [7] | microsomal CLint at 1 μM [7] | Kd [8, 14] | Spectral shift type 2A13 [8] | half-life at 1 μM [9] | microsomal CLint at 1 μM [9] | Percent Loss of Substrate [9] | half-life at 1 μM [10] | microsomal CLint at 1 μM [10] | Structure (SMILES) | IC50 [5] | inhibition at 10 µM [5] | further results
33 min | ≥ 1000 µM | 1.6 min | 433 µL/min/mg | 99.9% | < 5 min | No Loss/No Loss | 47.0% | 53% | 22.9 min | 30.3 µL/min/mg | 5.9 ± 3.4 µM | I | 2.4 min | 283 µL/min/mg | 99.8% | 4.7 min | 149 µL/min/mg | Clc1ccccc1CN1CCOCC1 [Compound 3, 4-(2-chlorobenzyl)morpholine] | > 10 µM | 13.9% | Percent Loss of Substrate [10]: 96.7%; Kd 2A6 [11]: No ^** Spectral Shift
25 min | 287 µM | 1.3 min | 551 µL/min/mg | 100% | < 5 min | No Loss/No Loss | 85.5% | 14% | 7.6 min | 91.4 µL/min/mg | 5.2 µM | I | 1.5 min | 478 µL/min/mg | 100% | 4 min | 173 µL/min/mg | Fc1cccc(Cl)c1CN1CCOCC1 [Compound 7, 4-(2-chloro-6-fluorobenzyl)morpholine] | > 10 µM | 24.8% | Kd ([8]; Kd CYP2A13, follow-up titration of HTS hit, Figure 1D): ~2 µM; Percent Loss of Substrate [10]: 97.3%; half-life at 1 μM [12]: 124 min; microsomal CLint at 1 μM [12]: 55.7 µL/min/mg; spectral shift with 2A6 ([11]; follow-up titration of HTS hit, Figure 1D): no spectral shift; Kd 2A6 [11]: did not cause a spectral shift; also recorded: No ^** Spectral Shift; increase in metabolic stability, transgenic vs wild type lung microsomes ([13]; 0.1 mg/ml protein): 5 fold; half-life at 1 μM [13, 15]: 669 min; microsomal CLint at 1 μM [13, 15]: 10.4 µL/min/mg

From article PMC3781598 (Pharmaceutical research, 2013)
